Compound activity: PubChem BioAssay, several laboratories
KCNQ1 inh: inhibitors of human KCNQ1 channel, primary screen, cell-based, thallium flux, high-throughput; Potassium voltage-gated channel subfamily KQT member 1 (Homo sapiens), P51787; CHO-K1 KCNQ1, FluxOR thallium flux fluorescence; active compounds read high; B-score at 10 µM; 310,000 compounds, 1.3% hits; AID 2642, 2010;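 active means compounds whose thallium flux B-score, printed positive for inhibition, exceeds three library SD while starting fluorescence stays within three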;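 further: channel opened by potassium depolarization with thallium stimulus after 20 min compound exposure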
Cl transport mod: KCC2 cotransporter modulators, thallium flux, primary screen, cell-based, HEK293 KCC2, FluoZin-2 fluorescence, MLSMR | KCC2 cells, thallium flux FluoZin-2 fluorescence | B-score of Tl+ flux slope (higher = more flux/activation; lower = inhibition) at 10 µM | 190,000 compounds, 2.2% hits | AID 1456, 2008;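 active means thallium flux slope and its plate-corrected score both differing from the plate sample mean at a set confidence after two filtering rounds, in either direction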;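 further: slope of fluorescence scaled to starting intensity during 10 to 20 s after thallium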
Target sequence (Q9H2X9 whole entry, looked up): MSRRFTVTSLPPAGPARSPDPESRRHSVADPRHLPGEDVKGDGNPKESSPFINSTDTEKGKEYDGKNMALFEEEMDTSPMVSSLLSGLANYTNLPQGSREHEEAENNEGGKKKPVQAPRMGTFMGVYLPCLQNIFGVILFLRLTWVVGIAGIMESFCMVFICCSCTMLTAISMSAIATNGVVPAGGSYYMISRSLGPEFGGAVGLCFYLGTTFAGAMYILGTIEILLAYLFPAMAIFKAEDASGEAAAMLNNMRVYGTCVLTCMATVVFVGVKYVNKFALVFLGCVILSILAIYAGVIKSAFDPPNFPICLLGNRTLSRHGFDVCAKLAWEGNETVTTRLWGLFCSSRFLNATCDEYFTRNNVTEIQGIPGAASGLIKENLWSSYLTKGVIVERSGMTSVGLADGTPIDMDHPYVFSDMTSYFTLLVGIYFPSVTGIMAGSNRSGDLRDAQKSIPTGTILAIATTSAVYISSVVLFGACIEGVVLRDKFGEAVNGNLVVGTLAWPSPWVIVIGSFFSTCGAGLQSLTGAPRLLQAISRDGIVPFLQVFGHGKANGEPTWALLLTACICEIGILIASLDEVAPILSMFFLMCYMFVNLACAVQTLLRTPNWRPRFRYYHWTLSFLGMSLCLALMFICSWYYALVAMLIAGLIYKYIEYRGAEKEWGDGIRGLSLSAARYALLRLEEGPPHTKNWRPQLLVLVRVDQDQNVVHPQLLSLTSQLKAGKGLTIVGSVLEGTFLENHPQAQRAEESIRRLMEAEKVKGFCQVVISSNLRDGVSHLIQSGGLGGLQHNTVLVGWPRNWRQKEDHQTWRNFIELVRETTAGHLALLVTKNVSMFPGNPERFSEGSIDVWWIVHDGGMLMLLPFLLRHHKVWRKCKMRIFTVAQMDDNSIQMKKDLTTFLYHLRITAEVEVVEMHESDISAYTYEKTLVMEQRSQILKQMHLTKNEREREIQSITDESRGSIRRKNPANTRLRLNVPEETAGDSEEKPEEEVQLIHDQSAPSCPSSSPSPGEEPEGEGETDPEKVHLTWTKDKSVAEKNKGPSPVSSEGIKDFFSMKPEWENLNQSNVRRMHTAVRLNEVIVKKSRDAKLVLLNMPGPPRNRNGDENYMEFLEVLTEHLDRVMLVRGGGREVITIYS
KCNK3 block: human KCNK3 channel inhibitors, primary screen, CHO cells, FluxOR thallium flux, B-score. 340,000 compounds, 0.84% hits. B-score at 10 µM. Potassium channel subfamily K member 3 (Homo sapiens), O14649. FluxOR fluorescence; active compounds read low;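 active means B-score under library mean minus 4 SD, starting fluorescence ratio at most library mean plus 5 SD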;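 further: more negative B-score means stronger inhibition of thallium flux through KCNK3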
KCNQ1 pot: potentiators or activators of KCNQ1 channel, primary screen, cell-based, thallium flux, high-throughput. Potassium voltage-gated channel subfamily KQT member 1 (Homo sapiens), P51787. CHO-K1 KCNQ1, thallium flux FluxOR fluorescence; active compounds read high. B-score at 10 µM. 310,000 compounds, 0.35% hits. AID 2648, 2010;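 active means fluorescence ratio B-score, a plate-corrected score, at least three library SD, with initial intensity B-score within 5 SD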
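assay system = KCNQ1-transfected CHO-K1 cells | medium = assay buffer with matched DMSO | probe or stimulus = depolarizing K+/Tl+ stimulus, K2SO4 and Tl2SO4 each 12.5 mM in 5x stock | dosing = single dose | incubation = dye 90 min, compound 20 min, room temperature | detection = kinetic FluxOR fluorescence, 10 s baseline plus 110 s post-stimulus | evaluation = ratio B score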
hERG protect: hERG rescue from dofetilide block, primary screen, cell-based, CHO-hERG, FluxOR thallium flux, dofetilide IC70 | Voltage-gated inwardly rectifying potassium channel KCNH2 (Homo sapiens), Q12809 | dofetilide IC70 present | activation (rescue from dofetilide block), less the hit threshold, % at 10 µM | 310,000 compounds, 0.51% hits;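 active means activation above the mean of controls blocked by dofetilide plus 5 SD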;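 further: thallium influx through hERG after potassium depolarization seen as dye fluorescence rise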
KCNK9 inh: KCNK9 potassium channel inhibitors, primary screen, HEK293 cells, thallium flux; Potassium channel subfamily K member 9 (Homo sapiens), Q9NPC2; FluxOR thallium flux fluorescence; active compounds read low; B-score at 10 µM; 310,000 compounds, 1.2% hits;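 active means ratio B-score over 3 SD below the library mean, with starting fluorescence within 5 SD of its mean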;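 further: negative B-score means less thallium flux so channel inhibition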
Large screens that a line does not name were inactive. Sampled rows, rich in hits. Any-hit rate of the full collection: about 4.1%.

C=CCN1CN(S(=O)(=O)c2cccc(Cl)c2)c2nc3ccccc3nc21	none (no result: Cl transport mod)
COc1cc(/C=C2/C(=O)NN(c3ccc(Cl)c(Cl)c3)C2=O)cc([N+](=O)[O-])c1O	hERG protect 6.2 (no result: Cl transport mod)
Cc1ccc(C(=O)CCC2CCCC2=O)cc1 (stereo not given)	none
CC(=O)c1cccc(NC(=O)C(=O)Nc2cccc3ccccc23)c1	hERG protect 5.2
CC1CC(C)(C)NC2(CCCC2)N1 (stereo not given)	none (no result: KCNQ1 inh, Cl transport mod, KCNQ1 pot, hERG protect, KCNK9 inh)
Cc1c(C(=O)N(C)CCOc2ccccc2)oc2c(Cl)cccc12	KCNK3 block -9.3 (no result: KCNQ1 inh, Cl transport mod, KCNQ1 pot, hERG protect, KCNK9 inh)
CCc1ccc(S(=O)(=O)NCc2csc(-c3ccccc3)n2)s1	Cl transport mod -4.9
CN(c1ccc(F)cc1)S(=O)(=O)c1ccc(Cl)c(C(=O)Nc2ccc3c(c2)CCC3)c1	KCNK9 inh -6.9
O=C(c1cc2nc(-c3ccc(Cl)cc3)cc(C(F)(F)F)n2n1)N1CCOCC1	hERG protect 46
Cc1ccc(S(=O)(=O)N2CCC[C@H]2C(=O)NC2=NCCS2)cc1	none (no result: KCNQ1 inh, Cl transport mod, KCNQ1 pot, hERG protect, KCNK9 inh)
CN(/C=C/C(=C\C=[N+](C)c1ccccc1)OCCCS(=O)(=O)[O-])c1ccccc1	KCNQ1 inh 6
O=C(c1ccc(Cl)cc1)N1CCCOC1	hERG protect 7.0
CCC(=O)Nc1cccc(-c2nc3ccc(C)cc3o2)c1	none (no result: Cl transport mod)
CC(=O)c1ccc(N2CCN(C(=O)/C=C/c3ccc(S(=O)(=O)NCc4ccco4)cc3)CC2)cc1	hERG protect 4.9
C/C(=N\S(=O)(=O)c1ccc(C)cc1)NC(=S)Nc1ccc(C)cc1	none
CC(C)CC(=O)NC(=S)N(Cc1ccccc1)Cc1ccccc1	Cl transport mod 49
CCOc1cc(C(=O)NC)cc(OCC)c1OCC	hERG protect 9.7
Cc1nn(C)c(C)c1/C=N/NC(=O)C(C)(C)Oc1ccc(Cl)cc1	none
CC[C@]1(C(=O)OC)[C@H]2C(=O)N(C)C(=O)[C@H]2[C@H]2CN(C)C(=NC)N21	none (no result: KCNQ1 inh, Cl transport mod, KCNQ1 pot, hERG protect, KCNK9 inh)
Nc1cc(C(=O)c2cccs2)ccc1Cl	KCNK9 inh -6.8 (no result: Cl transport mod)
CCn1cnc2c1c(=O)n(CC(=O)N1CCc3ccccc31)c(=O)n2Cc1ccccc1	none
CC(=O)N/C(=C/c1ccc2c(c1)OCO2)C(=O)O	KCNQ1 pot 9 (no result: Cl transport mod)
Cn1c2ccccc2c2c(C(=O)NCc3ccco3)cn(C3CCCCC3)c(=O)c21	none (no result: Cl transport mod)
CC1C(=O)C(C)C(c2ccc(Br)cc2)NC1c1ccc(Br)cc1 (stereo not given)	KCNQ1 inh 6 (no result: Cl transport mod)
CC[n+]1c(/C=C2\C=C(C)CC(C)(C)C2)sc2ccccc21	KCNQ1 inh 7
C/C(=N/NC(=O)c1cc2ccccc2cc1O)C1C(=O)c2ccccc2C1=O	Cl transport mod -2.8
O=C(NCc1cccc2[nH]ccc12)C1CCC(=O)N(CCc2ccc(Cl)cc2)C1 (stereo not given)	none (no result: Cl transport mod)
CC(OC(=O)C1CCN(c2ccc(C(F)(F)F)cn2)CC1)C(=O)NC1CCCCC1C (stereo not given)	none (no result: KCNQ1 inh, Cl transport mod, KCNQ1 pot, hERG protect, KCNK9 inh)
CC(C)(C)C(=O)c1no[n+]([O-])c1/C(=N/O)C(C)(C)C	KCNQ1 inh 6
CC1CCCC(NC(=S)NC(=O)c2ccccc2Br)C1C (stereo not given)	Cl transport mod 23, KCNQ1 pot 8, hERG protect 7.2
CC(c1ccccc1C(O)(c1ccccc1)c1ccccc1)N(C)C (stereo not given)	KCNQ1 pot 14
CC1CN(CCN2CC(C)N(C=O)CC2C)C(C)CN1C=O (stereo not given)	none (no result: KCNQ1 inh, Cl transport mod, KCNQ1 pot, hERG protect, KCNK9 inh)
CC(=O)c1c(C)[nH]c(C(=O)COC(=O)c2ccc(Cl)nc2)c1C	none (no result: KCNQ1 inh, Cl transport mod, KCNQ1 pot, hERG protect, KCNK9 inh)
N#CCc1ccc(Oc2ncc(C(F)(F)F)cc2Cl)cc1	none
COCCN(CCOC)c1nc(-c2ccccc2)nc2ccccc12	none (no result: Cl transport mod)
Nc1ncnc2c1ncn2[C@@H]1O[C@H](CNCc2ccc(OCC(=O)Nc3nccs3)cc2)[C@@H](O)[C@H]1O	none (no result: KCNQ1 inh, Cl transport mod, KCNQ1 pot, hERG protect, KCNK9 inh)
COC(=O)c1cc(NC(=O)c2cccs2)ccc1N1CCOCC1	none
Cc1ccc(S(=O)(=O)N(C)C)cc1NC(=O)COc1ccc(-c2nnco2)cc1	none
Cc1cc(C)n2nc(C(=O)N3CCOCC3)nc2n1	hERG protect 8.0 (no result: Cl transport mod)
COc1ccccc1NC(=O)c1ccc(Cl)c(S(=O)(=O)NCc2ccco2)c1	none (no result: KCNQ1 inh, Cl transport mod, KCNQ1 pot, hERG protect, KCNK9 inh)
O=C(Nc1ccc2cn[nH]c2c1)c1c(Cl)cccc1Cl	none
Cc1cc(C)cc(NS(=O)(=O)CCCS(=O)(=O)Nc2cc(C)cc(C)c2)c1	none (no result: KCNQ1 inh, Cl transport mod, KCNQ1 pot, hERG protect, KCNK9 inh)
O=C(COC(=O)/C=C/c1cccc(Cl)c1)NC1CC1	none (no result: KCNQ1 inh, Cl transport mod, KCNQ1 pot, hERG protect, KCNK9 inh)
O=C(NCc1ccccn1)C1CCN(Cc2cccc(OCc3ccccc3)c2)CC1	KCNQ1 pot 8
CC1COCC(C)N1C1=C(Cl)C(=O)c2ccccc2C1=O (stereo not given)	KCNK3 block -10 (no result: KCNQ1 inh, Cl transport mod, KCNQ1 pot, hERG protect, KCNK9 inh)
CCN(CC)c1ccc(/C=N/NC(=O)c2nnn(-c3nonc3N)c2C(C)C)c(O)c1	KCNQ1 inh 7 (no result: Cl transport mod)
O=C(NC1CC1)c1ccc2c(c1)C1C3CCC(C3)C1C(c1ccccc1)N2 (stereo not given)	hERG protect 5.2
O=c1c2cc(Cl)ccc2nc(-c2ccc(Cl)c(Cl)c2)n1O	KCNQ1 pot 119, hERG protect 42 (no result: Cl transport mod)
Cc1ccc(C)c2[nH]c(=O)c(CN(Cc3ccc4c(c3)OCO4)Cc3nnnn3Cc3ccco3)cc12	KCNK3 block -9.4, KCNK9 inh -7.1
CCOC(=O)CSc1cccc2cccnc12	Cl transport mod 15
CN1C(=O)c2ccc(C(=O)Nc3ccccc3O)cc2C1=O	none (no result: Cl transport mod)
CCN1c2ccccc2-c2nc3ccccc3n2C1c1ccccn1 (stereo not given)	KCNK3 block -10
N#CC(c1ccc(Cl)cc1)N1CCOCC1 (stereo not given)	none
Cc1ccc(NC(=O)C2CCCN2c2nn3c(=O)cc(C)nc3s2)cc1 (stereo not given)	none (no result: Cl transport mod)
Cc1c(Cl)ccc2c(C(O)CBr)cc(-c3ccccc3)nc12 (stereo not given)	none (no result: KCNQ1 inh, Cl transport mod, KCNQ1 pot, hERG protect, KCNK9 inh)
Cn1cc(C=O)c2ccccc21	none
